Assay results collected from several papers.
Protocols differ between the studies behind these lines.
AVPR2: Vasopressin V2 receptor (AVPR2, Homo sapiens, UniProt P30518)
HTR1E: 5-hydroxytryptamine receptor 1E (HTR1E, Homo sapiens, UniProt P28566)

SMILES | target | test | EC50
CC1=NN(/C(=N\c2ccccc2F)Nc2nnc(C)s2)C(c2ccc(C)cc2)S1 (stereo not drawn) | AVPR2 | cAMP, positive allosteric modulator | 41.4 µM
CN(C)CCOC1=Cc2ccccc2Sc2ccc(Cl)cc21 | HTR1E | G protein activation, agonist, BRET | 0.622 µM
CC1=NN(/C(=N/c2nnc(C)s2)Nc2ccc(C)c(C)c2)C(c2ccc(F)c(C(F)(F)F)c2)S1 (stereo not drawn) | AVPR2 | cAMP, positive allosteric modulator | > 50 µM
CC(C)=CCn1cnc(=N)c2[nH]cnc21 | G-protein coupled receptor 84 (GPR84, Homo sapiens, UniProt Q9NQS5) | cAMP, agonist, luciferase | 32 µM
CN1CCN2c3ncccc3Cc3ccccc3C2C1 (stereo not drawn) | HTR1E | G protein activation, agonist, BRET | 0.755 µM
CC(C)=CCNc1ncnc2c1ncn2[C@@H]1O[C@H](CO)[C@@H](O)[C@H]1O | Adenosine receptor A3 (ADORA3, Homo sapiens, UniProt P0DMS8, V169L) | G protein activation, agonist | 1.2 µM
COc1ccccc1N1CCN(CCCCN2C(=O)c3ccccc3C2=O)CC1 | HTR1E | G protein activation, agonist, BRET | 2.17 µM
CN(C)c1ncnc2c1ncn2[C@@H]1O[C@H](CO)[C@@H](O)[C@H]1O | Adenosine receptor A3 (ADORA3, Homo sapiens, UniProt P0DMS8, I253Q) | G protein activation, agonist | 46 µM
CCCc1ccc(/N=C(/Nc2nnc(C)s2)N2N=C(C)SC2c2ccc(C)cc2)cc1 (stereo not drawn) | AVPR2 | cAMP, positive allosteric modulator | 3.9 µM
